According to the RNAGym collection of RNA variant scans (doi:10.1126/science.aae0568):
This sample holds only a part of the variants without activity.

B1: tRNA (parent)
chain: GUUCCGUUGGCGUAAUGGUAACGCGUCUCCCUCCUAAGGAGAAGACUGCGGGUUCGAGUCCCGUACGGAACG

Variants of: B1
Assay: yeast fitness relative to wild type (ratio to wild type); higher = fitter; tRNA-Arg(CCU), competitive growth, 37 C, YPD
Method in brief: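 Changes in genotype frequencies gave Darwinian fitness relative to wild type. Frequencies were read by 100-nucleotide paired-end sequencing of gene amplicons before and after pooled Saccharomyces cerevisiae strains, carrying tRNA-Arg(CCU) gene variants at the native locus, were competed in YPD at 37°C for 24 hours in six replicates. A genotype was kept only with ≥ 100 starting reads, and estimates < 0.5 were set to 0.5.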
U32G C61A C62A gave a yeast fitness of 0.537. U32C U54G C62U gave a yeast fitness of 0.565. For C33G U47A C61A C66U, the yeast fitness was ≤ 0.5. For C33U A45C A57U U59C, the yeast fitness was ≤ 0.5. With C33A G67C the yeast fitness was 0.621. Work on C33A G67A yielded a yeast fitness of 0.586. Work on C33U C49A yielded a yeast fitness of 0.638. For C33U C49U, the yeast fitness was 0.849. Work on C33A A36C G63C C66G yielded a yeast fitness of 0.53. With C33A G39A G52C C55G the yeast fitness was ≤ 0.5. With C33A G39C A42G C55U A57G the yeast fitness was 0.585. For C33U A45C, the yeast fitness was 0.703. With C33G A42G G52A C62A the yeast fitness was ≤ 0.5. With C33G C34G U35A G44A the yeast fitness was ≤ 0.5. In the case of C33A G39C, the yeast fitness is reported as 0.677. In the case of C33A A42G A70U, the yeast fitness is reported as ≤ 0.5. With C33G C34G A43G C46G the yeast fitness was ≤ 0.5. For C33G C34A A40C, the yeast fitness was ≤ 0.5. In the case of C33G A37U A40C, the yeast fitness is reported as ≤ 0.5. For U32G A45C G68A, the yeast fitness was ≤ 0.5. In the case of U32G C61U G67U, the yeast fitness is reported as ≤ 0.5. For U32G C34U G52A, the yeast fitness was 0.589. Work on C33U C60U yielded a yeast fitness of 0.629. In the case of C33U C60G, the yeast fitness is reported as 0.607. For C33G C62U A70C, the yeast fitness was 0.618. With C33G G51C C66G G67C the yeast fitness was ≤ 0.5. Variant C33A G56C has a yeast fitness of 0.634. For C33G C34U U53C C61U, the yeast fitness was ≤ 0.5. With C33G G44C the yeast fitness was 0.735. With C33G C60U A69U the yeast fitness was ≤ 0.5. C33U G38A showed a yeast fitness of 0.866. For C33G A40U G51C, the yeast fitness was ≤ 0.5. With C33G C34G A43C G48C C62U the yeast fitness was ≤ 0.5. For C33G G38C A70C, the yeast fitness was 0.705. C33G C55U G56C A69C showed a yeast fitness of 0.831. In the case of C33A A45U C66A, the yeast fitness is reported as ≤ 0.5. With C33G G38C the yeast fitness was 0.548. Work on C33U A37C yielded a yeast fitness of 0.556. In the case of C33U A37U, the yeast fitness is reported as 0.55. C33G A45C C66A showed a yeast fitness of 0.514. For C33G C61A C66U, the yeast fitness was 0.583. In the case of C33G A40G G52C, the yeast fitness is reported as ≤ 0.5. With C33G A37G A40C C49G G67C the yeast fitness was ≤ 0.5. For C33G A36G G39C G67U, the yeast fitness was ≤ 0.5. Variant C33A G50C U53C U64C G68U has a yeast fitness of 0.586. For C33G A45U C46U, the yeast fitness was ≤ 0.5. In the case of U32G C33A, the yeast fitness is reported as 0.601. In the case of U32G C33G, the yeast fitness is reported as 0.59. Variant C33G U47A U64G has a yeast fitness of 0.77. C33G U47G A57G A69U gave a yeast fitness of 0.509. With U32G A45G the yeast fitness was 0.673. U32G A45C showed a yeast fitness of 0.692. Work on C33U A43G U47C yielded a yeast fitness of 0.563. With U32G U35A A65U the yeast fitness was ≤ 0.5. In the case of C33G G56C C62U, the yeast fitness is reported as ≤ 0.5. C33U C34G C66U showed a yeast fitness of 0.542. In the case of C33A G56C A70C, the yeast fitness is reported as 0.574. In the case of C33G A42U, the yeast fitness is reported as 0.73. C33G A42C showed a yeast fitness of 0.675. With C33A A36C G48A C66G the yeast fitness was ≤ 0.5. For C33A A37U A57C, the yeast fitness was ≤ 0.5. Work on C33A A37U A57G yielded a yeast fitness of 0.545. For C33U A37U C60G A69C, the yeast fitness was ≤ 0.5. In the case of C33U G41A C61G, the yeast fitness is reported as ≤ 0.5. Work on C33A A45U A70C yielded a yeast fitness of 0.512. In the case of C33U A69U, the yeast fitness is reported as 0.788. With U32G A40U G52A A57U A65C the yeast fitness was ≤ 0.5. With C33G G50A the yeast fitness was 0.614. C33G A45C gave a yeast fitness of 0.684. With C33G G41C A43C C61U C66U the yeast fitness was ≤ 0.5. In the case of C33U A40U C66U, the yeast fitness is reported as ≤ 0.5. For U32G A40U G52A A57U, the yeast fitness was ≤ 0.5. With C33U A36G C55U A69C the yeast fitness was ≤ 0.5. In the case of C33A U53A, the yeast fitness is reported as ≤ 0.5. With C33G A36U G39A A57U the yeast fitness was ≤ 0.5. With C33A A40U U53C C55U C62U the yeast fitness was ≤ 0.5. For C33U G38A C60G U64C, the yeast fitness was ≤ 0.5. With C33A A37C G56A A65G C66U the yeast fitness was ≤ 0.5. For C33U C49G A65C, the yeast fitness was 0.504. Work on C33G U54C yielded a yeast fitness of 0.519. For C33G U54A, the yeast fitness was ≤ 0.5. For C33G U54G, the yeast fitness was ≤ 0.5. C33U A40C A45C showed a yeast fitness of 0.561. For C33A G58C, the yeast fitness was 0.647. Work on U32G A65G yielded a yeast fitness of 0.718. Variant C33G G48A U64A has a yeast fitness of 0.613. Work on C33A G41A yielded a yeast fitness of 0.635. Work on C33G A69C A70U yielded a yeast fitness of 0.611. For U32G G39C G52C, the yeast fitness was 0.531. C33G A36U A57U showed a yeast fitness of 0.581. Variant C33A G39A G50C G67C has a yeast fitness of 0.573. With C33G A42G C49U G67A the yeast fitness was ≤ 0.5. Work on C33G G56C yielded a yeast fitness of 0.679. Work on C33A C55U C61A yielded a yeast fitness of 0.559. For C33U G38A C49U C61A, the yeast fitness was ≤ 0.5. C33U C46G C49U gave a yeast fitness of 0.632. For C33G G41C, the yeast fitness was 0.58. For C33A A40G A42G, the yeast fitness was 0.564. In the case of C33U C34A A43C, the yeast fitness is reported as ≤ 0.5. For C33G C34A A43G C61U A65C, the yeast fitness was ≤ 0.5. C33U G38A C46U U64C showed a yeast fitness of 0.536. In the case of C33U C34G A45C C60A, the yeast fitness is reported as ≤ 0.5. For C33G G38C C46G U53C A69C, the yeast fitness was ≤ 0.5. Variant C33U G39C A57U has a yeast fitness of 0.643. For C33U C61U, the yeast fitness was 0.734. In the case of C33G G41A U47A C61U A69U, the yeast fitness is reported as ≤ 0.5. In the case of C33U G39A G63A, the yeast fitness is reported as ≤ 0.5. With C33G A40C the yeast fitness was 0.697. Variant C33G A40G has a yeast fitness of 0.615. For C33G A40G G58A C66G, the yeast fitness was ≤ 0.5. C33U A42U showed a yeast fitness of 0.729. Variant C33U A42G has a yeast fitness of 0.622. In the case of C33G A36C C66U, the yeast fitness is reported as 0.502. In the case of C33A C46U C61G, the yeast fitness is reported as ≤ 0.5. With C33A G50A A69U A70C the yeast fitness was ≤ 0.5. For C33A A40U G51U U64A, the yeast fitness was ≤ 0.5. In the case of C33U A70G, the yeast fitness is reported as 0.6. In the case of C33A U53A C60G, the yeast fitness is reported as 0.681. Variant U32G G41A C60G A65G has a yeast fitness of 0.548. In the case of C33A C34G A57U, the yeast fitness is reported as ≤ 0.5. In the case of C33A C60G A70G, the yeast fitness is reported as ≤ 0.5. For U32G U47G, the yeast fitness was ≤ 0.5. With C33G G39A C49G U54A the yeast fitness was ≤ 0.5. With C33A G39C C49U U54A G63C G67A the yeast fitness was ≤ 0.5. With C33G G39C A69C the yeast fitness was ≤ 0.5. For C33U C55U C60U, the yeast fitness was ≤ 0.5. In the case of C33U G39A A57G, the yeast fitness is reported as ≤ 0.5. For C33G A42U A43U A65C G68C, the yeast fitness was 0.553. In the case of C33A C60U, the yeast fitness is reported as ≤ 0.5. For C33U A40C A45C C60G A65C, the yeast fitness was ≤ 0.5. U32C U59G showed a yeast fitness of 0.878. For C33A C46A C61G A69G, the yeast fitness was ≤ 0.5. For C33A A37G G39C C55U, the yeast fitness was ≤ 0.5. Work on C33G G63U U64A yielded a yeast fitness of 0.553. For C33G G63U U64G, the yeast fitness was 0.665. C33G G51A showed a yeast fitness of 0.626. In the case of C33G G51C, the yeast fitness is reported as ≤ 0.5. C33U A37U G51C A65U gave a yeast fitness of 0.584. Work on U32G A40U U64G yielded a yeast fitness of 0.543. C33A G44A A70C gave a yeast fitness of 0.547. Work on C33U A57U yielded a yeast fitness of 0.546. With C33U A57C the yeast fitness was ≤ 0.5. For C33U A40C A45C U59G C60U, the yeast fitness was ≤ 0.5. For U32G G39C A57U C62G, the yeast fitness was ≤ 0.5. For U32G A45G C49U, the yeast fitness was ≤ 0.5. For C33U G44A, the yeast fitness was 0.652. With C33A C55U the yeast fitness was 0.581. For C33G A45G A70U, the yeast fitness was ≤ 0.5. Variant C33A C61G has a yeast fitness of 0.775. Work on U32G A42G yielded a yeast fitness of 0.56. Work on C33U C49U G51C yielded a yeast fitness of 0.512. With C33G A36U G44A U59C the yeast fitness was 0.611. For C33A C49U C55G, the yeast fitness was ≤ 0.5. With C33G A40G A43G G44A the yeast fitness was ≤ 0.5. For U32G U35A, the yeast fitness was ≤ 0.5. In the case of C33G G67U G68C A69U, the yeast fitness is reported as ≤ 0.5. Work on C33U G41C yielded a yeast fitness of 0.708. For C33U G41A, the yeast fitness was 0.721. Work on C33G C34A A43G C55A yielded a yeast fitness of 0.635. With C33A U35G C49U the yeast fitness was 0.904. In the case of C33U A43G C62G, the yeast fitness is reported as ≤ 0.5. Variant C33A C49U C66U has a yeast fitness of 0.524. For C33A G51C C62G, the yeast fitness was ≤ 0.5. With U32G G48A the yeast fitness was 0.616. In the case of C33G A37G A43C U47C G58C, the yeast fitness is reported as ≤ 0.5. C33U C34U G50A showed a yeast fitness of 0.608. With C33A G48C A70G the yeast fitness was ≤ 0.5.
